The values below come from ChEMBL document CHEMBL3612039, “Design, synthesis and evaluation of novel polypharmacological antichlamydial agents” (Eur J Med Chem, 2015).

Active and inactive are the calls of the source. No cut-off for these calls is given here.

The test system of data set [1] is Chlamydia trachomatis. As to the kind of experiment: Antichlamydial activity against Chlamydia trachomatis L2 serovar VR-902B infected in human HeLa cells assessed as growth inhibition at 50 uM after 24 to 48 hrs by microscopic analysis. The format is functional.
Data set [2] has as its system Yersinia pseudotuberculosis. As to the kind of experiment: Antimicrobial activity against Yersinia pseudotuberculosis after 20 hrs. The format is functional. An outline of the steps:
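Overnight culture diluted into Mueller Hinton broth containing compound at 100, 50, 25 or 12, incubated 37 °C for 20 h; bacterial growth scored by visual inspection to give minimum inhibitory concentration.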

Another data set deals with Chlamydia pneumoniae. The data set can be described thus: Antichlamydial activity against Chlamydia pneumoniae T45 infected in human HeLa cells assessed as growth inhibition at 50 uM after 24 to 48 hrs by microscopic analysis. Type of data set: functional.
A short description of data set [3]: Cytotoxicity against human HeLa cells assessed as cell viability at 50 uM after 48 hrs by resazurin based fluorescence assay. To be noted: read-out: Activity. In general terms: Alamar Blue is a resazurin reagent that responds to reducing activity.
Data set [4] deals with Yersinia pseudotuberculosis. As to the kind of experiment: Inhibition of type 3 secretion system in Yersinia pseudotuberculosis by yopE luciferase reporter gene assay. An outline of the steps:
(§1)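 T3S inhibition in bacterial cultures measured with a yopE luciferase reporter gene. Compound used in two-fold dilutions from 100 to 12,5 at 1% final DMSO. Result given as percent inhibition relative to 1% DMSO-treated controls.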
(A reporter such as luciferase makes a cellular process visible.)

For data set [5], the system named is Yersinia pseudotuberculosis. As to the kind of experiment: Inhibition of phosphatase activity of secreted YopH in Yersinia pseudotuberculosis at 12 to 100 uM by orthogonal assay. Put shortly:
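Orthogonal test of T3S inhibition in bacterial cultures that reads the phosphatase activity of secreted YopH effector protein. Compound used in two-fold dilutions from 100 to 12,5 at 1% final DMSO. Result given as percent inhibition relative to 1% DMSO-treated controls.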

The subject of data set [6] is Chlamydia trachomatis. The data set can be described thus: Antichlamydial activity against Chlamydia trachomatis L2 serovar VR-902B infected in human HeLa cells assessed as growth inhibition at 50 uM after 24 to 48 hrs by microscopic analysis in presence of iron sulfate. The format is functional, organism-based.
Data set [7] has as its system Yersinia pseudotuberculosis. The data set can be described thus: Inhibition of type 3 secretion system in Yersinia pseudotuberculosis at 100 uM by yopE luciferase reporter gene assay. Put shortly:
as §1

Data set [8] is described as follows: Aqueous solubility of the compound. Type of data set: physicochemical. Conditions: buffer.

Broadly, the inhibition is the share of the control response that was lost under treatment. The MIC is the least concentration at which growth counts as inhibited. A higher MIC goes with a need for much substance. On to `Cc1cc(NS(=O)(=O)c2ccc(NC(=O)/C=C/c3ccc(C(=O)N/N=C/c4cccc(F)c4O)cc3)cc2)no1`, for which, in the data set with Chlamydia trachomatis [1], the inhibition at 50 µM came out at 33.4%. In data set [2], this compound returned an MIC above 100 µM. Further, the inhibition entry in the data set with Chlamydia pneumoniae was “inactive”. Besides, the viability at 48 h, 50 µM in [3] was above 70%. In addition, in data set [4], the inhibition entry was “Dose-dependent effect”.

As to `Cc1cc(NS(=O)(=O)c2ccc(NC(=S)NCc3ccccc3O)cc2)no1`, the inhibition result in the data set with Chlamydia trachomatis [1] and in the data set with Chlamydia pneumoniae was “inactive” throughout. In [2], the minimal inhibitory concentration (MIC) is above 100 µM. The viability at 48 h, 50 µM in data set [3] was above 70%.

Consider `Cc1cc(NS(=O)(=O)c2ccc(NC(=S)Nc3ccc(O)cc3)cc2)no1`, for which, in the data set on Chlamydia trachomatis [1], the inhibition entry was “inactive”. In addition, in [2], the MIC was above 100 µM. The inhibition at 50 µM in the data set with Chlamydia pneumoniae came out at 60.8%. For the same compound, the viability at 48 h, 50 µM in data set [3] was above 70%.

As for `Cc1cc(NS(=O)(=O)c2ccc(C(=O)N/N=C/c3cc(Cl)cc(Cl)c3O)cc2)no1`, the inhibition at 50 µM in the data set with Chlamydia trachomatis [1] was 24.2%. In data set [2], this compound registered an MIC above 100 µM. Moreover, the inhibition result with Chlamydia pneumoniae is “inactive”. The viability at 48 h, 50 µM in data set [3] is above 70%. For the same compound, the inhibition entry in data set [4] was “Dose-dependent effect”.

In the case of `Cc1cc(NS(=O)(=O)c2ccc(NC(=O)c3sc4cc(Cl)ccc4c3Cl)cc2)no1`, the inhibition result in data set [5] and in data set [7] was “inactive” in each case. Further, in the data set on Chlamydia trachomatis [6], the “growth inhibition (GI)” value is “Active”.

As for `Cc1cc(NS(=O)(=O)c2ccc(C(=O)N/N=C/c3cc(Br)cc(Br)c3O)cc2)no1`, the inhibition at 50 µM was determined as 65.2% with Chlamydia trachomatis [1] and 99.4% in the data set with Chlamydia pneumoniae. Also, in data set [2], the MIC is above 100 µM. Further, the “growth inhibition (GI)” value in the data set on Chlamydia trachomatis [6] is “inactive”. Besides, in data set [3], the viability at 48 h, 50 µM was above 70%. The inhibition entry in data set [7] is “Active”. Also, in [4], the inhibition result is “Dose-dependent effect”.

Turning to `Cc1cc(NS(=O)(=O)c2ccc(NC(=O)/C=C/c3ccc(C(=O)N/N=C/c4cc(Cl)cc(Cl)c4O)cc3)cc2)no1`, in the data set on Chlamydia trachomatis [1], the inhibition at 50 µM was 14.6%. This compound also registered a minimal inhibitory concentration (MIC) in [2] above 100 µM. Besides, in the data set with Chlamydia pneumoniae, the inhibition result was “inactive”. Moreover, the viability at 48 h, 50 µM in [3] is above 70%. The inhibition entry in data set [4] is “Dose-dependent effect”.

In the case of `CCN(CC)c1ccc(/C=N/NC(=O)c2ccc(S(=O)(=O)Nc3cc(C)on3)cc2)c(O)c1`, the inhibition at 50 µM in the data set with Chlamydia trachomatis [1] is 83%; in the data set on Chlamydia pneumoniae it was 100%. Also, in data set [2], the MIC is above 100 µM. Also, the “growth inhibition (GI)” value with Chlamydia trachomatis [6] is “inactive”. Further, the viability at 48 h, 50 µM in data set [3] is above 70%. Further, in [4], the inhibition result was “Dose-dependent effect”.

On to `Cc1cc(NS(=O)(=O)c2ccc(NC(=O)/C=C/c3ccc(C(=O)N/N=C/c4cc(Br)ccc4O)cc3)cc2)no1`, for which the inhibition at 50 µM in the data set with Chlamydia trachomatis [1] came to 21.5%. Also, the MIC in data set [2] was above 100 µM. Further, the inhibition result with Chlamydia pneumoniae is “inactive”. Also, in data set [3], the viability at 48 h, 50 µM was above 70%. For the same compound, the inhibition entry in data set [4] was “Dose-dependent effect”.

Regarding `Cc1cc(NS(=O)(=O)c2ccc(C(=O)N/N=C/c3ccc(O)cc3O)cc2)no1`, the inhibition at 50 µM in the data set with Chlamydia trachomatis [1] is 47.4%. The same compound yielded an MIC in [2] above 100 µM. In addition, the inhibition entry in the data set on Chlamydia pneumoniae was “inactive”. In addition, the viability at 48 h, 50 µM in data set [3] is above 70%. For the same compound, the inhibition entry in [4] is “Dose-dependent effect”.

For `Cc1cc(NS(=O)(=O)c2ccc(NC(S)=NCc3ccccc3)cc2)no1`, the inhibition at 50 µM with Chlamydia trachomatis [1] is 26.9%. This compound had an MIC in [2] above 100 µM. In addition, the inhibition result in the data set with Chlamydia pneumoniae is “inactive”. Further, the viability at 48 h, 50 µM in data set [3] is above 70%.

With `Cc1cc(NS(=O)(=O)c2ccc(NC(=O)NC3CCCCC3)cc2)no1`, the inhibition at 50 µM in the data set on Chlamydia trachomatis [1] came to 14.8%. Moreover, in data set [2], the MIC is above 100 µM. Besides, the inhibition result in the data set with Chlamydia pneumoniae is “inactive”. The viability at 48 h, 50 µM in data set [3] was above 70%.

`Cc1cc(NS(=O)(=O)c2ccc(NC(=O)NCc3ccccc3)cc2)no1`: the inhibition at 50 µM with Chlamydia trachomatis [1] was 18.5%. The compound also returned an MIC in [2] above 100 µM. The inhibition entry in the data set with Chlamydia pneumoniae was “inactive”. Moreover, in data set [3], the viability at 48 h, 50 µM is above 70%.

Turning to `Cc1cc(NS(=O)(=O)c2ccc(NC(=O)NCc3ccccc3O)cc2)no1`, the inhibition entry in the data set with Chlamydia trachomatis [1] and in the data set with Chlamydia pneumoniae was “inactive” throughout. In addition, in data set [2], the minimal inhibitory concentration (MIC) is above 100 µM. Besides, the viability at 48 h, 50 µM in [3] is above 70%.

As to `Cc1cc(NS(=O)(=O)c2ccc(NC(=O)Nc3ccc(O)cc3)cc2)no1`, the inhibition at 50 µM in the data set on Chlamydia trachomatis [1] was determined as 9.6%. In data set [2], this compound displayed a minimal inhibitory concentration (MIC) above 100 µM. The inhibition entry in the data set with Chlamydia pneumoniae is “inactive”. Further, the viability at 48 h, 50 µM in data set [3] is above 70%.

Consider `Cc1cc(NS(=O)(=O)c2ccc(NC(=S)NC3CCCCC3)cc2)no1`, for which the inhibition at 50 µM in the data set on Chlamydia trachomatis [1] was found to be 26.9%. For the same compound, the MIC in data set [2] is above 100 µM. Moreover, the inhibition result with Chlamydia pneumoniae is “inactive”. In [3], the viability at 48 h, 50 µM was above 70%.

As for `CCN(CC)c1ccc(/C=N/NC(=O)c2ccc(/C=C/C(=O)Nc3ccc(S(=O)(=O)Nc4cc(C)on4)cc3)cc2)c(O)c1`, the solubility entry in data set [8] is “Insoluble”. Further, the inhibition at 50 µM in the data set with Chlamydia trachomatis [1] amounted to 28%; with Chlamydia pneumoniae, 22.4%. This compound had an MIC in data set [2] above 100 µM. In data set [4], the inhibition result was “Dose-dependent effect”.
